UCH37 inh – blocks the human deubiquitinase UCH37; Q9Y5K5; purified proteasome/UCH37, Ub-AMC cleavage fluorescence; inhibition, % (concentration not given with the values); 330,000 compounds, 0.33% hits; AID 588478;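 active = mean inhibition over replicate wells above about 20%, limit read from the data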;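 note: 0% = compound-free wells with enzyme and 100% = wells lacking proteasome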
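assay system = human UCH37 enzyme supplied as purified proteasome complex | amount = proteasome at 0.15 nM in the dispensed enzyme solution | schedule = 30 min compound-proteasome preincubation then 25 min substrate reaction, room temperature | measured by = fluorescence, ex 355 nm, em 460 nm | benchmarks = no-proteasome wells (full inhibition) and compound-free wells (no inhibition)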
beta cell repl – MIN6 beta-cell proliferation induction. MIN6 cells proliferation, ATPlite luminescence, 48 h; cells starved in 0.2% serum; 100% = growth in 10% serum. AID 2380. 330,000 compounds, 0.29% hits. proliferation, % at 10 µM;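 active = compounds whose signal lies at least 3.5 SD above the mean of all wells on their plate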;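 note: 0% = DMSO-treated cells in low-serum medium and 100% = 10% serum control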
NR1D1 modulator – Rev-erb alpha (human) modulation. 370,000 compounds, 0.79% hits. activity, % at 10 µM. Rev-erbα–FITC-DNA binding, fluorescence polarization, 90 min. P20393;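 active = activity above about 14%, limit read from the data; passing the limit was not always enough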;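 note: 0% = DMSO wells with 35 nM protein and 100% = DMSO wells with 750 nM protein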
Target sequence (P20393 whole entry, looked up): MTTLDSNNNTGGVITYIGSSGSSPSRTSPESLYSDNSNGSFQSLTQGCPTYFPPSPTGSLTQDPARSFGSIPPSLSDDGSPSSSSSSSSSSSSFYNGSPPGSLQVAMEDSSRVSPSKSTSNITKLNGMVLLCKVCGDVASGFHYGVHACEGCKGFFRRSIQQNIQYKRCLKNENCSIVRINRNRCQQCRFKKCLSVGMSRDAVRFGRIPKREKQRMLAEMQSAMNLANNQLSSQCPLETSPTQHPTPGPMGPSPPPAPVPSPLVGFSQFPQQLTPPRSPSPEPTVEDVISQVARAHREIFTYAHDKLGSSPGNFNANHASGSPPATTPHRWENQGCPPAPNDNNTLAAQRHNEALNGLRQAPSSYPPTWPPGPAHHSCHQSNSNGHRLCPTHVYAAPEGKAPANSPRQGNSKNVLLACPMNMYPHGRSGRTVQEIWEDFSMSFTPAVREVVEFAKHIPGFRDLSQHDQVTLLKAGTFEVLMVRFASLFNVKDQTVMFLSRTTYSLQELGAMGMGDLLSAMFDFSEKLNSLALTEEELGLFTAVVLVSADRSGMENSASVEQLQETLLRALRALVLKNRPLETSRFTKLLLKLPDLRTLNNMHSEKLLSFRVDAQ
PG9 binder – binds the HIV-1 gp120 antibody PG9 | TR-FRET gp120-PG9 antibody binding | inhibition, % at 6.7 µM | 360,000 compounds, 0.43% hits; in the data active = inhibition above about 8.5%
CR mimetic SO – caloric restriction mimetics inhibiting age-related superoxide in yeast | S. cerevisiae aged cells, superoxide DHE fluorescence; hits give low values | superoxide response (% of plate mean), % at 10 µM | 330,000 compounds, 0.18% hits | AID 2690;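 active = superoxide response under a set limit, about three screen SD below normal, cut at about 65% in these data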;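 note: yeast aged for seven days with compound at 30 °C before DHE staining; 100% = average MFI of all compound-treated wells on the plate with controls excluded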
Rce1 inhib – inhibitors of yeast Ras-converting enzyme; 290,000 compounds, 0.27% hits; calls only; yeast membranes, quenched prenylated peptide cleavage fluorescence;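 active = fall in fluorescence gain of 50% or more versus controls, with final raw signal at or below 3038400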;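 note: plate controls were neutral control wells for no effect and wells lacking membranes for full effect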
Superoxide pick – yeast aging superoxide inhibition, cherry pick confirmation | S. cerevisiae aging, superoxide DHE fluorescence; hits give low values | shares compounds with CR mimetic SO | superoxide response (% of plate), % at 10 µM | 850 compounds, 1% hits;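 active = superoxide signal below 65% of the plate average of sample wells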;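 note: cells aged with compound for 7 days at 30 degrees C before staining; 100% equals mean DHE fluorescence of all compound wells on the plate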
DHE counter – DHE fluorescence interference, counter-screen artifact; shares compounds with CR mimetic SO; S. cerevisiae BY4741, flow cytometry; hits give low values; fluorescence response, % at 10 µM; 850 tested, under 10 active;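 active = fluorescence response below 15%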;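 note: percent of the mean fluorescence averaged over all compound wells on the plate; lower means stronger quenching of DHE signal or ROS scavenging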
* = called active by the depositor. This is a sample that favours compounds with a hit; in the whole collection about 1.9% have one here.

Screening Nc1nonc1-n1nnc(C(=O)NN=Cc2ccco2)c1-c1ccccc1 returned UCH37 inh 4.
For COc1cc(C(=O)Oc2ccccc2C=NNC(=O)c2ccc(Cl)cc2)cc(OC)c1OC the results were UCH37 inh -6.
Screening Cc1cc(N2CCOCC2)n2ncc(-c3ccc(Cl)cc3)c2n1 returned UCH37 inh -381, beta cell repl -2, NR1D1 modulator 8, PG9 binder 1, CR mimetic SO 95 and Rce1 inhib inactive.
COc1ccc(-n2nnnc2CNC(=O)c2ccc(S(=O)(=O)N3CCOCC3)cc2)cc1 was read as UCH37 inh 2, beta cell repl 1, NR1D1 modulator -7, PG9 binder 1, CR mimetic SO 60*, Rce1 inhib inactive, Superoxide pick 107 and DHE counter 114.
Nn1c(SCC(=O)Nc2ccc3c(c2)OCCO3)nnc1-c1ccccn1 was read as UCH37 inh 0, beta cell repl -2, NR1D1 modulator 4, PG9 binder 0, CR mimetic SO 54*, Rce1 inhib inactive, Superoxide pick 104 and DHE counter 93.
For O=C(NN=C1CCCCCC1)c1cn(-c2ccccc2)nc1-c1ccccc1 the results were UCH37 inh 5, beta cell repl 0, NR1D1 modulator -3, PG9 binder -1, CR mimetic SO 64*, Rce1 inhib inactive, Superoxide pick 126 and DHE counter 103.
`O=C(Nc1ccc(Cl)cc1)[C@@H]1[C@@H]2C(=O)N(c3ccc(Cl)cc3)C(=O)[C@@H]2[C@H]2C=CC=NN21` gave UCH37 inh 1, beta cell repl -5, NR1D1 modulator 1, PG9 binder 2, CR mimetic SO 64*, Rce1 inhib inactive, Superoxide pick 99 and DHE counter 93.
Cc1ccc(NC(=O)CSc2ccc(-c3ccccn3)nn2)cc1F was read as UCH37 inh 4, beta cell repl -6, NR1D1 modulator 13, PG9 binder 5, CR mimetic SO 113, Rce1 inhib inactive, Superoxide pick 110 and DHE counter 98.
CN1C(=O)C(=NOC(=O)c2ccccc2)c2ccccc21 was read as UCH37 inh 1.
For CCOC(=O)c1ccc2c(c1)nc(SCC(=O)c1ccco1)n2CC the results were UCH37 inh 4, beta cell repl 0, NR1D1 modulator -6, PG9 binder 0, CR mimetic SO 104 and Rce1 inhib inactive.
Screening Cc1ccccc1OCC(=O)OCn1nnc2ccccc2c1=O returned UCH37 inh 6, beta cell repl -4, NR1D1 modulator 1, PG9 binder -1, CR mimetic SO 65*, Rce1 inhib inactive, Superoxide pick 109 and DHE counter 102.
Cc1nn(C)cc1C=Nn1nnnc1N was read as UCH37 inh 0.
CN(C)S(=O)(=O)n1cc(/C=C(\NC(=O)c2ccccc2F)C(=O)N2CCOCC2)c2ccccc21 was read as UCH37 inh -10, beta cell repl 0, NR1D1 modulator 4, PG9 binder -2, CR mimetic SO 100 and Rce1 inhib inactive.
Screening O=C(Nc1ccc(F)c(F)c1)c1ccc(F)c(S(=O)(=O)N2CCOCC2)c1 returned beta cell repl 0, CR mimetic SO 56*, Rce1 inhib inactive, Superoxide pick 120 and DHE counter 110.
For O=C(CC=NOCc1c(Cl)cccc1Cl)c1ccc(Cl)cc1 the results were UCH37 inh 4.
Screening CCc1nnc(NC(=O)c2ccc(S(=O)(=O)N3CCCC(C)C3)cc2)o1 (centres undefined) returned UCH37 inh 4, beta cell repl -6, NR1D1 modulator 2, PG9 binder 0, CR mimetic SO 64*, Rce1 inhib inactive, Superoxide pick 103 and DHE counter 107.
`C=C(C)C1CC=C(C)C(=NNC(=O)CNc2cccc3ccccc23)C1` (centres undefined) gave UCH37 inh -14.
For CC(=NNC(=S)Nc1c(C)cccc1C)c1ccc(OC(F)F)cc1 the results were UCH37 inh 1.
Screening CCc1ccc(NC(=O)CSc2nnc(-c3ccccn3)n2C)cc1 returned UCH37 inh 0, beta cell repl -2, NR1D1 modulator -8, PG9 binder 0, CR mimetic SO 65*, Rce1 inhib inactive, Superoxide pick 89 and DHE counter 91.
Screening Clc1ccsc1-c1ccnc(-n2cccc2)n1 returned UCH37 inh -3, beta cell repl 0, NR1D1 modulator -4, PG9 binder 2, CR mimetic SO 101 and Rce1 inhib inactive.
For CC(CC(=O)NCCCN1CCOCC1)=NNC(=O)COc1ccc(C)cc1 the results were UCH37 inh 6.
`O=C(N/N=C/c1ccc(F)cc1)c1cc(-c2ccc3c(c2)OCO3)n[nH]1` gave beta cell repl -2, NR1D1 modulator -18, PG9 binder 0, CR mimetic SO 64*, Rce1 inhib inactive, Superoxide pick 105 and DHE counter 94.
O=C(NCc1ccco1)c1nn(-c2ccccc2)c(=O)c2ccccc12 was read as UCH37 inh 6, beta cell repl -2, NR1D1 modulator 2, PG9 binder 0, CR mimetic SO 62*, Rce1 inhib inactive, Superoxide pick 90 and DHE counter 107.
O=C(Nc1ccc(N2CCN(C(=O)c3ccc(Cl)cc3)CC2)cc1)c1cccnc1 was read as UCH37 inh -1, beta cell repl -2, NR1D1 modulator 0, PG9 binder -3, CR mimetic SO 114 and Rce1 inhib inactive.
CCOC(=O)c1c(NC(=O)Cc2cccs2)sc(C(=O)NC2CCCC2)c1C was read as UCH37 inh 2, beta cell repl -3, NR1D1 modulator 2, PG9 binder 4, CR mimetic SO 105 and Rce1 inhib inactive.
Screening COc1ccc(Cl)cc1NC(=O)C(C)N1CCN(c2ccccn2)CC1 (centres undefined) returned UCH37 inh -1, beta cell repl 0, NR1D1 modulator -3, PG9 binder -1, CR mimetic SO 104, Rce1 inhib inactive, Superoxide pick 97 and DHE counter 96.
CC(=NNC(=O)c1cccnc1)c1c(O)cc(C)oc1=O was read as UCH37 inh 8.

Screening data as filed in PubChem.
